GPR7 antagonist = human neuropeptides B/W receptor 1 antagonism | GPR7-expressing cells, fluorescence antagonist assay | inhibition, % at 4.4 µM | hit rate 1.1% among 290,000; in the data active = inhibition above about 16%, passing the limit was not always enough;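 also: cells stimulated with the agonist NPW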
Target sequence (P48145 whole entry, looked up): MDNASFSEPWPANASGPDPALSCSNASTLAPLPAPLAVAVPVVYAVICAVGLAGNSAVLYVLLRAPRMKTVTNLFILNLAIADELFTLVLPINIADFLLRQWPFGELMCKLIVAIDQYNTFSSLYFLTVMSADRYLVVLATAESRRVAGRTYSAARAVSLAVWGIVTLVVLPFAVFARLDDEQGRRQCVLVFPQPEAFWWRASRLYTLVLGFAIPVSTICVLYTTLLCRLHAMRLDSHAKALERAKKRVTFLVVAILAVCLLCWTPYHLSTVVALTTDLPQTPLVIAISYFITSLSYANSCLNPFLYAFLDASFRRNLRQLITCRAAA
DAGLB inh = diacylglycerol lipase beta (human) inhibition; Q8NCG7; HEK293T DAGLB membrane lysate, EnzChek fluorogenic substrate; inhibition, % at 5.17 µM; hit rate 0.059% among 340,000; in the data active = inhibition above about 34%
GRK2 aptamer HTS = human GRK2 inhibition via aptamer displacement | P25098 | bead flow cytometry, FAM-aptamer displacement from GRK2 | inhibition of aptamer binding, % at 10 µM | hit rate 0.59% among 330,000 | AID 488847;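 active = inhibition of aptamer binding above 40%, roughly 3 SD of noise, on plates passing a quality check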;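 also: median bead fluorescence of bound FAM aptamer so fluorescent compounds give negative values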
HCV core dimer = HCV core protein dimerization inhibition | AID 1899 | TR-FRET GST/Flag-core106 dimerization, 1536-well | inhibition, % at 5 µM | hit rate 0.33% among 300,000;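 active = inhibition above the mean of all tested compounds plus 3 SD, set per screening campaign, cut at about 45% in these data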
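assay system = GST-tagged and Flag-tagged HCV core protein residues 1-106 | controls = unlabelled core106 and no-GST-core106 wells | incubation = compound-protein-antibody incubation 4 h at 22.5 °C | probe or stimulus = Eu donor and XL665 acceptor anti-tag antibodies | read-out = % inhibition based on acceptor/donor emission ratio | signal = TR-FRET 671 and 617 nm emission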
HCV NS3 hel inh = inhibitors of Hepatitis C virus NS3 helicase | NS3 helicase DNA unwinding, Cy5 molecular beacon fluorescence | inhibition, % at 10.9 µM | hit rate 0.56% among 290,000 | AID 1800;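 active = inhibition above the mean of all tested compounds plus 3 SD, set per campaign, cut at about 35% in these data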
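System: Hepatitis C virus NS3 helicase domain fragment enzyme | Reagent: Annealed dual-labelled DNA beacon duplex, ATP-started | Compound dosing: 10.9 µM single point, 0.8% DMSO | Incubation: 1 h reaction at 25 °C, ATP-initiated | Technique: Cy5 fluorescence | Evaluation: Percent inhibition from t60/t0 fluorescence ratio | Benchmarks: Low DMSO, high thioflavine S at 110 µM | Replication: Singlicate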
DNA FID counter = displaces DNA intercalator in HCV helicase counter-screen. inhibition, % at 7.9 µM. DNA fluorescent intercalator displacement, fluorescence. AID 1845. hit rate 0.17% among 290,000; in the data active = inhibition above about 37%;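 also: higher means more ethidium bromide displaced from hairpin DNA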
GRK2 inh confirm = confirmation of human GRK2 inhibitors displacing RNA aptamer; bead-bound GRK2, FAM-aptamer displacement, flow cytometry; AID 504451; hit rate 4% among 2,000; aptamer displacement, % at 10 µM; shares compounds with GRK2 aptamer HTS;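 active = aptamer displacement above 40%, near three times the noise of non-fluorescent compounds, on plates passing quality checks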;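 also: negative values mostly reflect intrinsic compound fluorescence rather than true enhancement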
Aptamer quench SP = counter-screen for GRK2 aptamer inhibitors: fluorescent aptamer quenchers; shares compounds with GRK2 aptamer HTS; Carboxyfluorescein RNA aptamer on beads, flow cytometry quenching; stronger effect = lower value; 2,000 tested, under 10 active; fluorescence response (% of DMSO), % at 10 µM; AID 504580;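 active = compounds that quench the bead-bound fluorescent RNA probe, cutting fluorescence to under half of the solvent control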;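 also: counterscreen run without GRK2 so only probe quenching by compound is measured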
GRK2 CP2 = human GRK2 inhibition confirmation, cherry pick 2. shares compounds with GRK2 aptamer HTS. bead-bound GRK2, FAM-aptamer displacement, flow cytometry. inhibition of aptamer binding, % at 10 µM. 360 tested, under 10 active;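 active = inhibition of aptamer binding above 40%, about triple the noise seen with nonglowing compounds, on plates passing quality control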;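 also: negative values mostly come from compounds that fluoresce themselves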
FAM quench SP = aptamer fluorescence quenching in GRK2 counter-screen | fluorescence response vs DMSO, % at 10 µM | shares compounds with GRK2 aptamer HTS | AID 588494 | 360 tested, under 10 active | carboxyfluorescein RNA aptamer beads, flow cytometry quenching; stronger effect = lower value;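 active = response vs DMSO under 50%, meaning signal dropped by over half, treated as fluorescence quencher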;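 also: labelled aptamer on streptavidin beads without GRK2 as a quench counter-screen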
Each line names hits and unclear results; the compound was inactive in the other large screens (follow-up assays come after a bar, where shown). An excerpt weighted towards active compounds, which were near 2.2% of everything screened.

O=[N+]([O-])c1ccc(N2CCN(c3ccc(Cl)nn3)CC2)cc1NC1CC1	GRK2 aptamer HTS 64 | GRK2 inh confirm inactive | Aptamer quench SP inactive
C=CCn1c(CNC(=O)c2ccccc2F)nnc1SCC(=O)N1CCOCC1	none
N#CCc1ccc(NS(=O)(=O)c2ccc(C3CCCCC3)cc2)cc1	GRK2 aptamer HTS 78.0 | GRK2 inh confirm inactive | Aptamer quench SP inactive
CC(=O)c1cn(CC(=O)Nc2ccccc2F)c2ccccc12	GRK2 aptamer HTS 72.0 | GRK2 inh confirm inactive | Aptamer quench SP inactive
Cc1nc(Oc2cccc(Cl)c2)c2oc3ccccc3c2n1	GRK2 aptamer HTS 41 | GRK2 inh confirm inactive | Aptamer quench SP inactive
O=[N+]([O-])c1cccc(S(=O)(=O)Nc2ccc3cn[nH]c3c2)c1	none (no result: GPR7 antagonist, HCV core dimer, HCV NS3 hel inh, DNA FID counter)
CN(C)c1ccc(C=c2c3ccccc3n3c2c2c([n+]3C)CCCC2)cc1	none (no result: GPR7 antagonist, GRK2 aptamer HTS, HCV core dimer, HCV NS3 hel inh, DNA FID counter)
CC1CN/C(=C\C(=O)c2ccc(Cl)cc2)C(=O)N1 (centres undefined)	none
O=C1C=C(O)CC(c2ccco2)C1 (centres undefined)	GRK2 aptamer HTS 91.0 | GRK2 inh confirm inactive | Aptamer quench SP inactive
CC(CCn1cccn1)NC(=O)c1cc(COc2ccc(F)cc2F)on1 (centres undefined)	none
CCN(CC)CCCNc1nc2ccccc2c2nc(-c3ccncc3)nn12	none
CC[N+]1(C)CCC(O)(/C=C/c2ccccc2)C(C(=O)/C=C/c2ccccc2)C1 (centres undefined)	none (no result: GPR7 antagonist, GRK2 aptamer HTS, HCV core dimer, HCV NS3 hel inh, DNA FID counter)
CN1C/C(=C/c2ccsc2)C(=O)/C(=C/c2ccsc2)C1	GRK2 aptamer HTS 63 | GRK2 inh confirm inactive | Aptamer quench SP inactive
CSc1ccccc1NC(=O)N1CCCC(C(=O)c2ccc3c(c2)OCO3)C1 (centres undefined)	GRK2 aptamer HTS 95.0 | GRK2 inh confirm inactive | Aptamer quench SP inactive
CCCCN(CCCC)CCCN1CC(=O)N2[C@@H](Cc3c([nH]c4ccccc34)C2(C)C)C1=O	none
Nc1ccc2nc(-c3ccc(-c4nc5ccc(N)cc5[nH]4)cc3)[nH]c2c1	GRK2 aptamer HTS 85, DNA FID counter 52 (no result: DAGLB inh) | GRK2 inh confirm inactive | Aptamer quench SP inactive
CC(=O)N1CCc2cc(S(=O)(=O)CCC(=O)NCc3cccs3)ccc21	none | GRK2 CP2 inactive | FAM quench SP inactive
CCOC(=O)Cc1c(C)nc(SC)[nH]c1=O	none
COc1ccc(C(CC(=O)O)c2ccc3c(c2)OCO3)cc1 (centres undefined)	none
CCN(CCNC(=O)C1CCN(c2nnc(-n3cccc3)s2)CC1)c1ccccc1	none | GRK2 inh confirm inactive | Aptamer quench SP inactive
Cc1ccc(NC(=S)N2CCC(c3nc4ccccc4s3)CC2)cc1	GRK2 aptamer HTS 64 | GRK2 inh confirm inactive | Aptamer quench SP inactive
CC(=O)C1=C(C)NC(=O)CC1c1ccccc1Cl (centres undefined)	GRK2 aptamer HTS 48.0 | GRK2 inh confirm inactive | Aptamer quench SP inactive
Cc1cc(NC(=O)CCCn2nc(C)c([N+](=O)[O-])c2C)no1	GRK2 aptamer HTS 51 | GRK2 inh confirm inactive | Aptamer quench SP inactive
CCCN1C=CC(=C/C=C(\C#N)C(=O)OCC)C=C1	none (no result: DAGLB inh)
O=C(/C=C/c1cccc(Br)c1)OCC(=O)N1CCN(c2ccccc2)CC1	GRK2 aptamer HTS 76.0 (no result: GPR7 antagonist, HCV core dimer, HCV NS3 hel inh, DNA FID counter) | GRK2 inh confirm inactive | Aptamer quench SP inactive
CC[C@H](C)Cc1cn([C@@H](CCCN=C(N)N)C(=O)NCCCCCCCCCCC(=O)N2CCNCC2)nn1	none (no result: GPR7 antagonist, HCV NS3 hel inh, DNA FID counter)
COC(=O)[C@@]1(Cc2ccc(F)cc2)[C@H]2c3cc(C(=O)N4CCCC4)n(CCCNc4ncc(C(F)(F)F)cc4Cl)c3C[C@H]2CN1C(=O)c1ccccc1	none
CCOc1ccc(S(=O)(=O)N(CC)CC(=O)NCc2cccnc2)cc1C	none
CC(NC(=O)c1ccncc1)c1ccc(Br)cc1 (centres undefined)	none (no result: GPR7 antagonist, HCV NS3 hel inh, DNA FID counter)
Cc1cc[n+](-c2[nH]c(=O)sc2/C=N/N=C(\[O-])c2ccncc2)cc1	none
N#C/C(=C\c1ccc([N+](=O)[O-])o1)c1nc2ccccc2[nH]1	none (no result: DAGLB inh)
CC1=C(C(N)=O)C(c2cccnc2)n2nc(SCc3ccccc3Cl)nc2N1 (centres undefined)	none
C=CCCC(=O)N1CCCC(Cc2cccc(Cl)c2)(C(=O)OCC)C1 (centres undefined)	none
Cc1ccc(CNC(=O)CN2C(=O)NC(C)(c3cccc(Br)c3)C2=O)cc1 (centres undefined)	GRK2 aptamer HTS 56.0 | GRK2 inh confirm inactive | Aptamer quench SP inactive
COc1ccc2cc3cc(C(=O)N4CCN(c5ccccn5)CC4)oc3nc2c1	GRK2 aptamer HTS 57.0 | GRK2 inh confirm inactive | Aptamer quench SP inactive
COc1ccc(C(=O)N[C@H](C(=O)Nc2nc3c(s2)CCCC3)C(C)C)cc1	none
O=C(Nc1cc(Cl)ccc1N1CCOCC1)c1ccc(N2CCCCC2)c([N+](=O)[O-])c1	GRK2 aptamer HTS 42 (no result: GPR7 antagonist, HCV NS3 hel inh, DNA FID counter) | GRK2 CP2 inactive | FAM quench SP inactive
CCOC(=O)c1ccc(N2N=C(C)/C(=C/C=C/c3ccco3)C2=O)cc1	none
O=C(CCC(=O)N(CC(=O)NC1CCCC1)c1ccccc1F)Nc1nccs1	none
Cc1ccnc(NC(=O)CCS(=O)(=O)c2ccccc2)c1	none | GRK2 inh confirm inactive | Aptamer quench SP inactive
CCc1noc(C)c1C(=O)Nc1nc(-c2ccc(OC)cc2OC)cs1	none (no result: GPR7 antagonist, HCV NS3 hel inh, DNA FID counter)
Cc1cc(O)c(C(=O)/C=C/c2ccc(C(C)C)cc2)c(=O)o1	none (no result: HCV core dimer)
COc1ccc(Nc2oc(-c3ccccc3)nc2C#N)cc1	GRK2 aptamer HTS 52 | GRK2 inh confirm inactive | Aptamer quench SP inactive
Cc1ccnc(SCC(=O)NC2CCCCCC2)n1	none
CCOc1ccccc1C(=O)N[C@H](C(=O)Nc1nc2c(s1)CCCC2)C(C)C	GRK2 aptamer HTS 43.0 | GRK2 inh confirm inactive | Aptamer quench SP inactive
O=C(NC1CC1)c1cccc(NC(=O)c2cnn(-c3ccccc3)n2)c1	none (no result: GPR7 antagonist, HCV core dimer, HCV NS3 hel inh, DNA FID counter) | GRK2 inh confirm inactive | Aptamer quench SP inactive
Oc1ccc(/C=C/c2ccnc3ccccc23)cc1	none

Compound activity deposited in PubChem by several laboratories.
